# Diaphorase inh – diaphorase inhibition or chemical oxidation counter-screen; diaphorase resazurin-to-resorufin fluorescence, NADH, 16 min; bacterial (C. kluyveri) enzyme, not human; inhibition, % at 20 µM; hit rate 0.69% among 190,000; AID 1217;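 active = primary screen inhibition at 20 µM above a set limit, cut at about 50% in these data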
#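 Benchmarks: positive control wells lacking NADH, neutral wells with DMSO only. System: bacterial diaphorase enzyme (C. kluyveri). Input: 0.14 U/mL diaphorase, enzyme working solution. Detection: resorufin fluorescence, excitation 544 nm, emission 590 nm. Times: 16-min room-temperature incubation before reading.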
# Diaph act CS – activates diaphorase or chemically reduces, flagging diaphorase assay artifacts. activation factor at 20 µM. hit rate 0.005% among 190,000. Diaphorase/resazurin coupled assay, resorufin fluorescence, 16 min; active compounds read high; 1 = vehicle wells, 0 = NADH-free wells. AID 1229;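 active = diaphorase activity raised at least twofold by the compound at 20 µM; inactive = activation factor below 2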
#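 System – purified diaphorase enzyme from Clostridium kluyveri · Input – enzyme 0.07 U/mL final · Also added – final NADH 0.114 mM, resazurin 0.1 mM · Measured by – fluorescence of resorufin, 544 nm excitation, 590 nm emission · Timing – 16 min enzyme reaction, ambient temperature · Measure – resorufin increase flagging diaphorase activators or reducers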
# PMI act – activators of human phosphomannose isomerase; activation factor at 20 µM; AID 1214; P34949; hit rate 0.005% among 190,000; purified human PMI, coupled resazurin fluorescence, 20 min; active compounds read high; 1 = vehicle control, 0 substrate-free wells;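 active = activation factor of 2 or more at 20 µM, relative to plate controls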
# Target sequence (P34949 whole entry, looked up): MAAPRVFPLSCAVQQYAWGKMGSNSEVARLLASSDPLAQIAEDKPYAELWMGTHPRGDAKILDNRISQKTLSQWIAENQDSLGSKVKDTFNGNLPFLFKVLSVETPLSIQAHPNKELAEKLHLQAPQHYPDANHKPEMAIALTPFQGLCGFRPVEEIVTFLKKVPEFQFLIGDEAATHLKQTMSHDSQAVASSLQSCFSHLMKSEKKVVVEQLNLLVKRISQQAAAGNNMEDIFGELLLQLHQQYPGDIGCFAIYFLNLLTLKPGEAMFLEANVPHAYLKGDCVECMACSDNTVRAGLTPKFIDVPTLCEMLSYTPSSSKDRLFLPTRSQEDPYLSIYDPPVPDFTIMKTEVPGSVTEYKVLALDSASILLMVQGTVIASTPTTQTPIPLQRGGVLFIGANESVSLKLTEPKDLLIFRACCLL
# PMI act satM6P – activators of human phosphomannose isomerase at near-saturating mannose 6-phosphate. coupled PMI enzyme assay, resazurin fluorescence, 20 min; active compounds read high; 1 = untreated enzyme, 0 = substrate-free blank. activation factor at 20 µM. hit rate 0.34% among 190,000;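 active = activation factor of 2 or more at 20 µM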
#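 Test system: human phosphomannose isomerase with PGI, G6PDH, diaphorase coupling enzymes / Doses: 20 µM compound, 1% DMSO / Times: enzyme reaction with compound 20 min at room temperature / Measured by: Diaphorase-driven resazurin-to-resorufin fluorescence, excitation 544, emission 590 nm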
# G6PDH counter – counter-screen for G6PDH assay hits: L. mesenteroides G6PDH inhibition | Purified L. mesenteroides G6PDH, diaphorase/resazurin coupled fluorescence, 45 min | inhibition, % at 5 µM | hit rate 0.12% among 200,000 | AID 1020; in the data active = inhibition above about 50%
# A number is an active result; n = inactive; x = no result given. Hits are enriched below; roughly 1.1% of the tested compounds scored in any of these assays.
SMILES,Diaphorase inh,Diaph act CS,PMI act,PMI act satM6P,G6PDH counter
COc1ccc(N2CCC(CNC(=S)Nc3cccc(OC)c3)C2)cc1 (stereo not given),n,n,n,n,n
O=C1c2cccc3c(N4CCCCC4)ccc(c23)C(=O)N1c1ccccn1,52.1,n,n,n,n
Cc1ccc(S(=O)(=O)Nc2ccccc2C(=O)Nc2nc(-c3ccc(F)cc3)cs2)cc1,n,n,n,n,n
COCc1cc(CN2CCN(C)CC2)c(O)c2ncccc12,n,n,n,n,n
O=C(O)CCNc1cc2ccccc2cc1C(=O)O,64.7,n,n,n,n
Oc1c(CN2CCOCC2)cc(COCc2ccccc2)c2cccnc12,52.8,n,n,n,n
CC(C)CCSc1cc(NCCO)c([N+](=O)[O-])c2nonc12,80,n,n,n,n
CCCN(CCC)S(=O)(=O)c1ccc(C(=O)N2CCOCC2)cc1,n,n,n,n,n
CC1(C)CC2(CC(c3ccccc3F)c3ccc(O)c(O)c3O2)NC(=S)N1 (stereo not given),68,n,n,n,n
COCC(=O)Nc1cc(Cl)c(OC)cc1OC,n,n,n,n,n
O=C(COC(=O)CCc1ccccc1)NC12CC3CC(CC(C3)C1)C2,71.2,n,n,n,n
COC(=O)CSc1nc(C)c(Oc2ccccc2)c(=O)[nH]1,n,n,n,n,n
Cc1ccc2cccnc2c1N,n,n,n,n,n
CN(/C=C/C(=C\C=[N+](C)c1ccccc1)OCCCS(=O)(=O)[O-])c1ccccc1,58.7,n,n,n,n
CC1CCCC(C)N1C(=O)c1cc2ncc(CCCl)cn2n1 (stereo not given),n,n,n,n,n
COc1ccc(N2CCC(CNC(=O)Nc3cccc(OC)c3)C2)cc1 (stereo not given),57,n,n,n,n
Cc1ccc(S(=O)(=O)N/N=C\c2cc([N+](=O)[O-])ccc2Cl)cc1,n,n,n,2,n
O=C(O)CCNS(=O)(=O)c1ccc2ccccc2c1,n,n,n,n,n
NC(=O)Cc1c[nH]c2cccc(O)c12,n,n,n,n,n
COC(=O)c1cc(O)c(O)c(O)c1,50.0,n,n,n,n
COCCCn1c(=S)[nH]c2c(sc3ccccc32)c1=O,64,n,n,n,n
CCOC(=O)c1sc2nc(-c3ccco3)c3c(c2c1N)CC(C)(C)OC3,n,n,n,n,n
O=C1CC(c2ccccc2)Sc2nc3ccccc3n21 (stereo not given),n,n,n,n,n
CCOC(=O)c1ccc(CSc2nnc(N)s2)cc1,n,n,n,n,n
CCOCCCNC(=S)NCCCNc1nc2c(C)c(C)ccc2cc1C#N,n,n,n,2.1,n
SMILES,Diaphorase inh,Diaph act CS,PMI act,PMI act satM6P,G6PDH counter
CCOCCCNC(=S)N1CCCN(c2nc3cc(C)ccc3cc2C#N)CC1,n,n,n,2.3,n
CCOC(=O)C1(Cc2cccc(OC)c2)CCN(Cc2ccc(C)s2)CC1,n,n,n,n,n
O=C(COC(=O)C(O)c1ccccc1)NC12CC3CC(CC(C3)C1)C2 (stereo not given),n,n,n,n,n
N#CC1=C(N)SC(N)=C(C#N)C1CCC1CCCCC1,53.6,n,n,n,n
CCOC(=O)C1=C(C)N(CCCC(=O)O)C(=O)NC1c1ccc([N+](=O)[O-])cc1 (stereo not given),n,n,n,n,n
Cc1c(Cc2ccccc2)c(=O)oc2c(O)c(O)ccc12,72.7,n,n,n,n
Nc1nc2c(s1)CCc1c-2cnn1-c1ccccc1,66,n,n,n,62
O=C(O)CCCn1c(=S)[nH]c2c(sc3ccc([N+](=O)[O-])cc32)c1=O,84,n,n,n,n
CN1C(=O)CC(Nc2cccc3cccc(N)c23)C1=O (stereo not given),66.8,n,n,n,n
CCOC(=O)c1c(/N=C/N(C)C)sc(C)c1C,n,n,n,n,n
COc1ccc(NC2CC(=O)N(C(C)C)C2=O)cc1 (stereo not given),n,n,n,n,n
CC(C)c1ccc(NC(=O)C2CC(=O)N=C(N)S2)cc1 (stereo not given),n,n,n,n,n
COc1cc(/C=C2\SC(c3ccccc3)=NC2=O)cc(Cl)c1O,63.9,n,n,n,n
O=C(Nc1cccc(O)c1)c1ccc(Br)cc1,n,n,n,n,n
CCCN1CCCc2cc(CN)ccc21,n,n,n,n,54
O=c1c2sc3ccccc3c2[nH]c(=S)n1CCN1CCOCC1,56,n,n,n,n
Cc1ccc(-n2c(=S)[nH]c3sc4c(c3c2=O)CCC4)cc1,53.1,n,n,n,n
COC(=O)Nc1ccc(S(=O)(=O)N2CCCC(C(=O)N3CC(C)OC(C)C3)C2)cc1 (stereo not given),n,n,n,n,n
CNc1sc(C(=O)c2ccccc2F)c(N)c1-c1nc2ccccc2s1,n,n,n,2,n
CC1(C)CC(NC(=O)c2c(N)no[n+]2[O-])CC(C)(C)N1,n,n,n,n,n
Cc1ccc(-n2nnnc2Sc2ccc(S(=O)(=O)NCCN(C)C)cc2[N+](=O)[O-])cc1,53.1,n,n,n,n
Cc1ccc(-c2nc3sc(C(N)=O)c(N)c3c3c2CCCC3)cc1,n,n,n,2.4,n
CNC(=O)CSc1nnc(C2CC2)n1-c1ccccc1,n,n,n,n,n
O=c1cc(N2CCCCC2)c2ccccc2o1,n,n,n,n,n
O=C(/C=C/c1ccccc1)NC(=S)NNC(=O)c1ccco1,52.3,n,n,n,n
SMILES,Diaphorase inh,Diaph act CS,PMI act,PMI act satM6P,G6PDH counter
CCN(CC)S(=O)(=O)c1ccc(OC)c(NC(=O)Cn2cnc3c2c(=O)n(C)c(=O)n3C)c1,n,n,n,n,n
Cc1noc(NS(=O)(=O)c2ccc(NC(=O)CSc3nnc4c(n3)[nH]c3ccccc34)cc2)c1C,64.9,n,n,n,n
COCCCn1c(=O)c2ccccc2c2ccccc2c1=O,n,n,n,n,n
CCOC(=O)c1c(C)oc2c1c(C=NCCO)c(O)c1ccccc12,81.5,n,n,n,56.9
N#C/C(=C\c1ccco1)c1nc2ccccc2s1,n,n,n,n,n
CN(C)c1ccc(NC2=C(Cl)C(=O)c3ccccc3C2=O)cc1,n,n,n,n,51
CCN(C(=O)c1c(C)cc(=O)oc1C)c1ccc2c(c1)OCO2,n,n,n,n,n
CCN(CC)C(=O)c1sc(NC(=O)C(C)C)c(C#N)c1C,n,n,n,n,n
Cn1c(CNc2ccccc2O)nc2ccccc21,n,n,n,n,60.7
CC(=O)N1CCC2(CC1)CC(=O)c1cc(OCC(=O)N3CCOCC3)ccc1O2,n,n,n,n,n
COc1ccc(N2C(=O)CC(Sc3ccccc3C(=O)O)C2=O)c([N+](=O)[O-])c1 (stereo not given),n,n,n,n,n
Cc1c(N=C2C=C(Br)C(=O)C(Br)=C2)c(=O)n(-c2ccccc2)n1C,69,n,n,n,n

# Bioassay records (PubChem BioAssay)
